Measured values pooled from the literature.
Lines come from different studies, so protocols differ.
Target: Ribosomal protein S6 kinase beta-1 (RPS6KB1, Homo sapiens, UniProt P23443)

| Structure (SMILES) | observed | action | method | tested at | quantity | value |
| --- | --- | --- | --- | --- | --- | --- |
| CN(C)C1CCN(CC#Cc2nn(C3CCCC3)c3nc(NCc4ccccc4)ncc23)C1 (centres unmarked) | enzyme activity | inhibitor | FRET | 0.1 µM | inhibition | 6% |
| O=C(NCCCC1CCCCC1)c1ccc(CNC(=O)c2cnn(-c3ccccc3)c2C(F)(F)F)cc1 | cell-free assay | – | competition with immobilised ligand | 0.1 µM | remaining binding | 96% |
| Cn1cncc1C1=CN(c2ncnc3[nH]cnc23)CCS1 | enzyme activity | inhibitor | radiometric | 2 µM | inhibition | 87.3% |
| CNC(=O)c1cc(Oc2ccc(NC(=O)Nc3ccc(Cl)c(C(F)(F)F)c3)cc2)ccn1 | cell-free assay | – | – | 0.5 µM | remaining signal | 91.4% |
| Cc1ccc(NC(=O)c2ccc(C)c(C(F)(F)F)c2)cc1C#Cc1nn(C2CCC(O)CC2)c2ncnc(N)c12 (centres unmarked) | cell-free assay | – | – | 10 µM | remaining signal | 33% |
| COc1ccc(COc2ccc(Cc3cnc(N)nc3N)cc2OC)cc1 | cell-free assay | – | – | 0.5 µM | remaining signal | 89.5% |
| COc1cc(/C=C/C(=O)CC(=O)/C=C/c2ccc(O)c(OC)c2)ccc1O | enzyme activity | inhibitor | – | 1 µM | activity vs control | 46% |
| C[C@@H]1CN(c2cc(-c3nn(C)c4ccc(OC5(C)CC5)cc34)ncn2)C[C@H](C)O1 | cell-free assay | – | competition with immobilised ligand | 1 µM | remaining binding | 100% |
| CNc1cccc2cc(C(=O)Nc3ccc(C(=O)O)cc3)c(=O)[nH]c12 | enzyme activity | inhibitor | – | 10 µM | inhibition | 9% |
| COc1cc2ncnc(Nc3ccc(Oc4ccccc4)cc3C)c2cc1OC | enzyme activity | inhibitor | – | 1 µM | inhibition | -2% |
| C[C@H](c1cccc(C#N)c1)n1cc(Cl)cc(C(N)=O)c1=N | cell-free assay | – | competition with immobilised ligand | 1 µM | remaining binding | 100% |
| CCN(CC)CCNC(=O)c1c(C)[nH]c(/C=C2\C(=O)Nc3ccc(F)cc32)c1C | enzyme activity | inhibitor | – | 0.3 µM | inhibition | 30% |
| COc1cc(-c2cn(C3CCc4c(F)cccc4N(CC(F)(F)F)C3=O)nn2)ccc1-n1cnc(C)c1 (centres unmarked) | cell-free assay | – | competition with immobilised ligand | 1 µM | remaining binding | 100% |
| Nc1ncnc2occ(-c3ccc(NC(=O)Nc4cc(C(F)(F)F)ccc4F)cc3)c12 | cell-free assay | inhibitor | – | 20 µM | remaining signal | 0.1% |
| CN(c1ncccc1CNc1nc(Nc2ccc3c(c2)CC(=O)N3)ncc1C(F)(F)F)S(C)(=O)=O | enzyme activity | inhibitor | – | 1 µM | inhibition | 26.4% |
| Cc1ccc(-n2nc(C(C)(C)C)cc2NC(=O)Nc2ccc(OCCN3CCOCC3)c3ccccc23)cc1 | enzyme activity | inhibitor | – | 10 µM | inhibition | 39% |
| CCOCCn1cc(C(=O)Nc2ccc(-n3nc(-c4cccnc4)cc3C(F)(F)F)cn2)ccc1=O | cell-free assay | – | competition with immobilised ligand | 1 µM | remaining binding | 97% |
| N#CCCc1ccc2c(c1)-c1[nH]c3ccc([N+](=O)[O-])cc3c1CC(=O)N2 | cell-free assay | – | – | 0.5 µM | remaining signal | 98% |
| CSc1cccnc1N1CCN(Cc2nc3ccccc3[nH]2)CC1 | cell-free assay | – | competition with immobilised ligand | 1 µM | remaining binding | 87% |
| O=C1Nc2ccc(Cl)cc2C1=Cc1cc(Cl)c(O)c(Cl)c1 | cell-free assay | – | – | 0.5 µM | remaining signal | 91% |
